Experiments:
Assay type in all cases: functional
[1] = substrate: CCc1ccc(-c2ccccc2OCC(=O)Nc2ccc3c(C)c(CC(=O)O)c(=O)oc3c2)c(F)c1F; assay: (§1) Activity of cathepsin S assessed as substrate cleavage efficiency
Outline: (§2)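 Cathepsin S at 37 °C in pH 6.1 100 mM sodium phosphate, 100 mM NaCl, 1 mM DTT, 1 mM EDTA, 0.001% Tween-20. AMCA substrate added from DMSO at ≥6-fold below its K_M. Run in duplicate with and without enzyme. Fluorescence (ex 370/em 455 nm) read over up to 15 min. Slope gave V_max/K_M; k_cat/K_M used AMCA calibration and E-64c-titrated enzyme concentration.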

[2] = substrate: Cc1c(CC(=O)O)c(=O)oc2cc(NC(=O)COc3ccccc3-c3ccc(CC4CCCCC4)c(F)c3F)ccc12; assay: as §1; outline: as §2
[3] = substrate: CCCCc1ccc(-c2ccccc2OCC(=O)Nc2ccc3c(C)c(CC(=O)O)c(=O)oc3c2)c(F)c1F; assay: as §1; outline: as §2
[4] = substrate: Cc1c(CC(=O)O)c(=O)oc2cc(NC(=O)COc3ccccc3-c3ccc(F)c(F)c3F)ccc12; assay: as §1; outline: as §2
[5] = substrate: CCCc1ccc(-c2ccccc2OCC(=O)Nc2ccc3c(C)c(CC(=O)O)c(=O)oc3c2)c(F)c1F; assay: as §1; outline: as §2
[6] = substrate: COc1ccc(-c2ccccc2OCC(=O)Nc2ccc3c(C)c(CC(=O)O)c(=O)oc3c2)c(F)c1F; assay: as §1; outline: as §2
[7] = substrate: Cc1c(CC(=O)O)c(=O)oc2cc(NC(=O)COc3ccccc3-c3ccc(CC(C)C)c(F)c3F)ccc12; assay: as §1; outline: as §2

B1: Cathepsin S (Homo sapiens), P25774 (protein)
chain: MKRLVCVLLVCSSAVAQLHKDPTLDHHWHLWKKTYGKQYKEKNEEAVRRLIWEKNLKFVMLHNLEHSMGMHSYDLGMNHLGDMTSEEVMSLMSSLRVPSQWQRNITYKSNPNRILPDSVDWREKGCVTEVKYQGSCGACWAFSAVGALEAQLKLKTGKLVSLSAQNLVDCSTEKYGNKGCNGGFMTTAFQYIIDNKGIDSDASYPYKAMDQKCQYDSKYRAATCSKYTELPYGREDVLKEAVANKGPVSVGVDARHPSFFLYRSGVYYEPSCTQNVNHGVLVVGYGDLNGKEYWLVKNSWGHNFGEEGYIRMARNKGNHCGIASFPSYPEI
Protein B1 has a kcat/Km [1] of 25900 M⁻¹ s⁻¹, a kcat/Km [2] of 15700 M⁻¹ s⁻¹ and a kcat/Km [3] of 85000 M⁻¹ s⁻¹. For the same protein, the kcat/Km [4] was 27000 M⁻¹ s⁻¹, the kcat/Km [5] was 145000 M⁻¹ s⁻¹ and the kcat/Km [6] was 2700 M⁻¹ s⁻¹. It also gave a kcat/Km [7] of 288000 M⁻¹ s⁻¹.
